Screens deposited in PubChem BioAssay by several laboratories.
FLuc inh counter – inhibits firefly luciferase, flagging false hits in luciferase inhibition screens; P08659; ATPLite firefly luciferase biochemical luminescence, 10 min; inhibition, % at 10 µM; actives 1.5% (n = 200,000);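 active means inhibition above about 50% when tested at 10 µM, limit read from the data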
Target sequence (P08659 whole entry, looked up): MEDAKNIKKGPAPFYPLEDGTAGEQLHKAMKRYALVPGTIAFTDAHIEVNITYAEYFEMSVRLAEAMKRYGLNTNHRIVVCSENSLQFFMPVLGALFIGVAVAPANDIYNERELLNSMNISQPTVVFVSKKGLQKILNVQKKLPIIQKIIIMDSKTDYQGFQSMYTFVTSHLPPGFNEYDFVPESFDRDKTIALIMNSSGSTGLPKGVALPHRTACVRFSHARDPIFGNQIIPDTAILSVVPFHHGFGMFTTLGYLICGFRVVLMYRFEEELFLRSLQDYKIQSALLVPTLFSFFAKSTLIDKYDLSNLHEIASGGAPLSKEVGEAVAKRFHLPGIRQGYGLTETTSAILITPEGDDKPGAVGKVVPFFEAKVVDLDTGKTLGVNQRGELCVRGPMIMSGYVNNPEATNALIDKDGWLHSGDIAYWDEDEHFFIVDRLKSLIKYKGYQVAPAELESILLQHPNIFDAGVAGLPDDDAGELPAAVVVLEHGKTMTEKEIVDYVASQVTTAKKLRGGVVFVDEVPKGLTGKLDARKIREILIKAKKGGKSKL
APP 5'UTR act – activates APP 5'UTR luciferase reporter; actives 1% (n = 190,000); SH-SY5Y APP 5'UTR luciferase reporter, luminescence; zero percent = DMSO vehicle wells; activation, % at 2 µM;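 active means activation above a set limit, based on mean plus 3 SD of controls, cut at about 140% in these data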
STAT1 act – increases IFN-gamma driven STAT1 reporter signal | activation (% of control), % at 5.5 µM | actives 2.6% (n = 200,000) | AID 932 | NIH 3T3 STAT1-luciferase reporter, luminescence; 100% = IFN-gamma alone, no compound;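 active means activation above the screen-wide mean activation plus 3 SD, cut at about 130% in these data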
FLuc stim CS – firefly luciferase counter-screen for stimulation assays; activation factor at 10 µM; AID 1027; ATPlite luciferase biochemical, luminescence, 10 min; 0 = ATP-free wells, 1 = DMSO control; 200,000 tested, under 10 active;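 active means luciferase activation factor, scaled between plate controls, of at least 2 with compound at 10 µM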
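Material: Luciferase/luciferin reagent mix; Doses: test compounds dosed from 2 mM stocks in 100% DMSO; Schedule: 10 min incubation after luciferase reagent addition, room temperature; Measured by: luminescence from luciferase reaction; Read-out: luminescence gain marking luciferase activators.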
NF-kB neuron act – raises NF-kB expression in human neuronal cells | actives 1.6% (n = 190,000) | AID 1239 | fold change at 12.5 µM | NF-kB reporter expression; stronger effect = higher value; in the data active means fold change above about 3.3
Of the large screens only hits and unclear results are named; the others gave an inactive call. Compounds with a hit are over-represented: about 4.1% of the library has one in this group of screens.

CCOc1cc(/C=C/c2cc(C(=O)O)c3ccccc3n2)ccc1O	FLuc inh counter 73
O=C(Cc1ccccc1)NCc1ccccn1	none
COc1ccc(-n2c(C)cc(/C=C3\C(=O)NN(c4ccccc4)C3=O)c2C)cc1	FLuc inh counter 55
Cc1ccc(-c2cn3cccnc3n2)cc1	FLuc inh counter 66
Cc1c(NC(=O)CN2c3cccc4cccc(c34)S2(=O)=O)c(=O)n(-c2ccccc2)n1C	none
CCOc1ccc(C(=O)Nc2cc(C)on2)cc1OCC	none
COc1ccc(C2=NN3C(C2)c2ccccc2OC3c2cccs2)cc1 (stereo not drawn)	APP 5'UTR act 155, NF-kB neuron act 3.8
Cn1cccc1/C=C1\CC(C(C)(C)C)C/C(=C\c2cccn2C)C1=O (stereo not drawn)	none
O=C(Nc1ccccc1)c1cc2ccccc2c(=O)s1	STAT1 act 146
CC(C)(C)OC(=O)N/N=C/c1c[nH]c2ccccc12	FLuc inh counter 54
N#Cc1ccc(CSCC(=O)NN=C2CCCC2)cc1	none
Cc1c(NC(=S)NC(=O)c2ccc(-c3ccc(Cl)cc3)o2)cccc1C(=O)O	none
[O-][N+]1=c2ccc(Nc3ccccc3)cc2=NC12CCCCC2	STAT1 act 134
Cc1cc(C(=O)CSc2ccc3c(c2)OCCO3)c(C)n1C1CC1	STAT1 act 133
COCc1nnc(NS(=O)(=O)c2ccc(NC(C)=O)cc2)s1	none
Cn1c(=O)n(C)c2cc(NC(=O)c3cc4ccccc4o3)ccc21	none
COc1ccc(C(=O)NCC2OCCc3ccccc32)cc1OC (stereo not drawn)	none
Cc1cc(C)c2c(N)c(C(=O)NC3CC3)sc2n1	none
Cc1cccc(N2CC3=C(C2=O)C(c2ccccc2)NC(=O)N3C)c1 (stereo not drawn)	none
Cc1ccc(C(=O)CSc2ncnc3ccccc23)o1	STAT1 act 159
CCOC(=O)c1ccccc1NC(=O)c1cccs1	none
Cc1ccc(-n2ncc3c(NCc4ccccc4)ncnc32)cc1	STAT1 act 136.5
Cc1ccc(C(=O)OCC(=O)N2CCc3ccccc32)cc1	STAT1 act 129
CC(C)Cc1nnc(NC(=O)Nc2ccccc2)s1	STAT1 act 147
COc1ccc(N2CCN(C(CNS(=O)(=O)c3cccs3)c3cccnc3)CC2)cc1 (stereo not drawn)	none
CC(C)C(NC(=O)c1ccccc1F)C(=O)Nc1nccs1 (stereo not drawn)	none
Cc1cnc(C(=O)Nc2nnc(C(C)C)s2)cn1	STAT1 act 131
COc1cc(C(=S)N2CCCC2)cc(OC)c1OS(=O)(=O)c1ccc(NC(C)=O)cc1	none
O=C(NCCSc1ccccn1)c1ccc(Cl)cc1	APP 5'UTR act 209, NF-kB neuron act 6.1
Cc1nc2ccccn2c1-c1csc(Nc2cccc(O)c2)n1	none
CCCSc1nnc(NC(=O)c2nc(SC)ncc2Cl)s1	none
COc1ccc(/C=N/NC(=S)Nc2ccccc2)cc1	STAT1 act 133
Cc1cccc(C)c1NS(=O)(=O)c1ccc2c(c1)C(=O)c1ccccc1C2=O	none (no result: APP 5'UTR act)
O=C(Nc1ccc2c(c1)OCCO2)c1ccc(Br)o1	FLuc inh counter 82, APP 5'UTR act 136, NF-kB neuron act 4.9
COc1ccc(/C(N)=N/OC(=O)c2ccco2)cc1OC	STAT1 act 148.9
N/C(=N\OC(=O)c1ccccc1[N+](=O)[O-])c1cccnc1	none
COc1cc(C(=O)OC2CCCCC2=O)cc(OC)c1C (stereo not drawn)	none
Cc1sc(NC(=O)C2CCCCC2C(=O)O)c(C(N)=O)c1-c1ccc(C(C)(C)C)cc1 (stereo not drawn)	none
COc1ccc2nc(SCC(=O)/C(C#N)=C(\C)N)[nH]c2c1	STAT1 act 141, NF-kB neuron act 4.1
O=C(COc1ccccc1)N1CCc2ccccc21	STAT1 act 134
Cc1ccc(-c2nc(NCc3ccco3)n(S(C)(=O)=O)n2)cc1	STAT1 act 144.0
Cc1ccsc1C1Nc2ccccc2-c2nc3ccccc3n21 (stereo not drawn)	STAT1 act 129.1
COc1ccc(Nc2oc(COc3ccccc3F)nc2C#N)cc1	none
NC(=O)c1c(NC(=S)Nc2ccccc2)sc2c1CCCC2	STAT1 act 132
O=C(Nc1cccc(C(F)(F)F)c1)c1cccc(NS(=O)(=O)c2ccc(Br)c(C(=O)O)c2)c1	none
CCOc1ccc(N/C=C\C(=O)c2ccc3c(c2)OCO3)cc1	STAT1 act 131 (no result: FLuc inh counter, FLuc stim CS)
O=C(Nc1ccc(Br)cc1)c1cnccn1	none
